# From paper PMC4739781 (Journal of materials chemistry. B, Materials for biology …, 2015)
# Read-outs that look alike come from different tables or passages of the source.
# Key:
# [1] = tested on: A549 human lung adenocarcinoma cells; test: A549 cell cytotoxicity in the dark and after irradiation; assay type: cell-based; conditions: for Phototoxicity Index, PI: ratio of the dark and light A549 EC50 values
# In short: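 A549 cells kept in DMEM with 10% FBS and 1% pen-strep at 37 °C, 5% CO2, below 70% confluence. Seeded at 1,500 cells/well in opti-MEM with 1% serum supreme and 1% pen-strep, then held 6 hrs. Free or CNA-loaded complex was added (0–300 μM or 0–20 μM) in the dark for 18 h. Cells were then irradiated (410 W projector, λ>400 nm filter, 30 sec pulses with 30 sec gaps, 5 min total) or kept dark, and held 72 hrs. Resazurin 73.3 μM for 4 hrs; fluorescence ex 560/em 590 nm; triplicate. PI is dark EC50 over light EC50.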
# [2] = Ru complex release from PEG-ASP CNAs by dialysis under sink conditions; assay type: physicochemical; conditions: for Release (%) in the primary phase: two-phase fit
# In short: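 Triplicate dialysis under sink conditions. Loaded CNAs at 100 μg/mL complex in diH2O, either irradiated 3 hrs (200 W, λ>400 nm, 120 J/cm²) or kept dark, in 10,000 MWCO cassettes. Dialysed at 37 °C in the dark against 5 L PBS or 10 mM phosphate buffer without NaCl (pH 6.0 or 7.4). Free complex served as control. Cassette contents were sampled over 0–48 hrs and read by MLCT-peak absorbance. Data were fitted by one-phase exponential regression, or two-phase where that fit better.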
# [3] = log P by shake flask method; assay type: physicochemical; conditions: Dark (protected from light)
# In short: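 Shake flask method in triplicate, using n-octanol and diH2O mutually pre-saturated (4:1 mixtures, 24 hrs). Protected from light, complex at 200 μM (100 μM for the less water-soluble one) in diH2O was mixed 1:1 with n-octanol (1 mL total). Samples were shaken 10 min and centrifuged at 17,000 × g for 30 sec. Both phases were read by absorbance at the MLCT peak. Photoactivated samples were first irradiated 30 min (20 J/cm², λ>400 nm filter).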
# [4] = Ru complex photoactivation; assay type: physicochemical; conditions: after 30 min irradiation (200 W, λ>400 nm)
# In short: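 Free or CNA-loaded complex in PBS, in a 1 cm quartz cuvette 18 in from a 200 W projector with λ>400 nm cutoff filter. UV/Vis absorbance change was recorded over irradiation time. Photoactivation t1/2 (time for half the spectral change) was obtained by non-linear exponential regression.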
# pUC19 plasmid DNA = test: DNA agarose gel electrophoresis; assay type: biochemical
# A549 cells = test: A549 cytotoxicity with exposure limited to 8 hrs, wash, then irradiation; assay type: cell-based, human; conditions: irradiation λ>400 nm, 72 hrs
# In short: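 Free or CNA-entrapped complex was incubated with A549 cells for 8 hrs. Extracellular compound was washed off with fresh media. Cells were irradiated (λ>400 nm), incubated 72 hrs, and viability was read as in the standard assay: 73.3 μM resazurin for 4 hrs, fluorescence ex 560/em 590 nm.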
# [5] = Ru complex loading in PEG-ASP CNAs by UV/Vis absorption at MLCT peak; assay type: physicochemical; conditions: maximum theoretical loading 25 wt %
# In short: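 PEG-ASP(Na⁺) CNAs and Ru complex (theoretical maximum loading 25%) were dissolved in anhydrous DMSO and incubated overnight at room temperature, protected from light. Unbound complex was removed by dialysis (6,000–8,000 MWCO) against diH2O, changed twice daily for 3 days. The product was lyophilized. Loading was quantified by UV/Vis absorbance at each complex's MLCT peak.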
# [6] = air-equilibrated D2O at room temperature; cited from earlier work
# [7] = read-out: EC50 Dark, A549, protected from light, 72 hrs
# [8] = read-out: EC50 Light, A549, 5 min light irradiation (λ>400 nm), 72 hrs
smiles,measurement,setting,value
"N.N.[Cl][Pt][Cl] [cisplatin, reference compound]","Phototoxicity Index, PI",[1],1
same,EC50,[1]; [7],2.5 ± 0.6 µM
same,EC50,[1]; [8],2.5 ± 0.6 µM
"Cc1cccc(-c2cccc(C)n2)n1 [dmbpy, 6,6′-dimethyl-2,2′-bipyridine]",EC50,"[1]; Homo sapiens, A549, read-out: EC50 (ejected ligand cytotoxicity)",80 µM
"O.O.[Cl-].[Cl-].[Ru+2].c1ccc(-c2ccccn2)nc1.c1ccc(-c2ccccn2)nc1 [photoactivated 1, [Ru(bpy)2(H2O)2]Cl2]",Release (%) from PEG-ASP CNAs,"[2]; Photoactivated, PBS (100 mM NaCl), pH 7.4, 37 °C",77.7%
same,Release (%) from PEG-ASP CNAs,"[2]; Photoactivated, phosphate buffer 0 mM NaCl, pH 7.4, 37 °C",65.8%
"[Cl-].[Cl-].[Ru+2].c1ccc(-c2ccnc3c2ccc2c(-c4ccccc4)ccnc23)cc1.c1ccc(-c2ccnc3c2ccc2c(-c4ccccc4)ccnc23)cc1.c1ccc(-c2ccnc3c2ccc2c(-c4ccccc4)ccnc23)cc1 [compound 3, [Ru(dip)3]Cl2]",log P,[3],1.80 ± 0.02
same,Release (%) from PEG-ASP CNAs,"[2]; Dark, PBS (100 mM NaCl), pH 7.4, 37 °C",37.0%
same,Release (%) from PEG-ASP CNAs (total),"[2]; Dark, phosphate buffer 0 mM NaCl, pH 6.0, 37 °C",46.4%
same,Release (%) in the primary phase,"[2]; Dark, phosphate buffer 0 mM NaCl, pH 6.0",45.0%
same,Release (%) from PEG-ASP CNAs (total),"[2]; Dark, phosphate buffer 0 mM NaCl, pH 7.4, 37 °C",51.9%
same,Release (%) in the primary phase,"[2]; Dark, phosphate buffer 0 mM NaCl, pH 7.4",45.2%
same,amount released from PEG-ASP CNAs after 18 hrs,"[2]; after 18 hrs, dark",approximately 20%
same,photo-stability: change of UV/Vis absorbance spectrum,[4],did not change
same,EC50,"pUC19 plasmid DNA; read-out: DNA interaction EC50 (DNA precipitation), protected from light, 40 μg/mL pUC19, 10 mM PB pH 7.4",31.3 to 62.5 µM
same,EC50,"pUC19 plasmid DNA; read-out: DNA interaction EC50 (single strand DNA breaks), after photoactivation (40 J/cm^2, λ>400 nm), 40 μg/mL pUC19",15.6 to 31.3 µM
same,"Phototoxicity Index, PI",[1],>6
same,EC50,[1]; [7],0.6 ± 1.1 µM
same,EC50,[1]; [8],0.1 µM
same,potency when cells were washed after an 8 hr exposure time,A549 cells,remained potent
same,loading efficiency in PEG-ASP CNAs,[5],88%
same,weight % of Ru complex in loaded PEG-ASP CNAs,[5],22 wt %
same,singlet oxygen generation ΦΔ,[6],0.42
